From ChEMBL document CHEMBL1156736, “Multidentate small-molecule inhibitors of vaccinia H1-related (VHR) phosphatase decrease proliferation of cervix cancer cells” (J Med Chem, 2009)
The source made the active and inactive calls. The calls are words filed in the database; no cut-off is given here.

Assays:
[1] = target: T1, Dual specificity protein phosphatase 3 (Homo sapiens, UniProt P51452); assay: Inhibition of recombinant vaccina H1-related phosphatase expressed in Escherichia coli by Michaelis-Menten kinetic studies
T1 sequence (P51452 whole entry, the tested form may be a part): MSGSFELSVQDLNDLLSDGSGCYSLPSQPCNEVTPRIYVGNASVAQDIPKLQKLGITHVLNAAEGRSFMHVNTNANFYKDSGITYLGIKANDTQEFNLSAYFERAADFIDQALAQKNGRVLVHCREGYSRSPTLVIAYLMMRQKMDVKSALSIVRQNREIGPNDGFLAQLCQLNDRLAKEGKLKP
How it was run: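 E. coli-expressed VHR (GST-fusion, thrombin-cleaved, gel-filtered) preincubated 10 min with several fixed inhibitor concentrations in Bis-Tris pH 6.0 buffer with DTT and 5% DMSO; started with pNPP at 0.2–10 Km; initial rates at 404 nm, no-enzyme corrected; Ki and mode by nonlinear fit to competitive, uncompetitive or mixed models, compared by AICc.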

[2] = target: T1, Dual specificity protein phosphatase 3; assay: Inhibition of recombinant vaccina H1-related phosphatase
[3] = target: T2, M-phase inducer phosphatase 1 (Homo sapiens, UniProt P30304); assay: Inhibition of recombinant Cdc25a
T2 sequence (P30304 whole entry): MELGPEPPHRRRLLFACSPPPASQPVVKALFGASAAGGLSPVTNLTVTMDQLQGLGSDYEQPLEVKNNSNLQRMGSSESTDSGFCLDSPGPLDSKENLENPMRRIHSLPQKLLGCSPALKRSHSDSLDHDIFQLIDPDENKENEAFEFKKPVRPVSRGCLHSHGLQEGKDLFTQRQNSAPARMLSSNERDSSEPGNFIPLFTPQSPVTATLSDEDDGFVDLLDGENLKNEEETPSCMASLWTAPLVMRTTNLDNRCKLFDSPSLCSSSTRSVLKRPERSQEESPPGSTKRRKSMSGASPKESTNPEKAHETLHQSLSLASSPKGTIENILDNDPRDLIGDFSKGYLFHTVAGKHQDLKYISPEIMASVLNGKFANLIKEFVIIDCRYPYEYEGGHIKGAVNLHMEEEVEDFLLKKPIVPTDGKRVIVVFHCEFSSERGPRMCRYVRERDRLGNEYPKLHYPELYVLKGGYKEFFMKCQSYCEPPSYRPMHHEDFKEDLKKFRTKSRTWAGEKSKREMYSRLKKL

[4] = target: T3, Tyrosine-protein phosphatase non-receptor type 7 (Homo sapiens, UniProt P35236); assay: Inhibition of recombinant HePTP
T3 sequence (P35236 whole entry): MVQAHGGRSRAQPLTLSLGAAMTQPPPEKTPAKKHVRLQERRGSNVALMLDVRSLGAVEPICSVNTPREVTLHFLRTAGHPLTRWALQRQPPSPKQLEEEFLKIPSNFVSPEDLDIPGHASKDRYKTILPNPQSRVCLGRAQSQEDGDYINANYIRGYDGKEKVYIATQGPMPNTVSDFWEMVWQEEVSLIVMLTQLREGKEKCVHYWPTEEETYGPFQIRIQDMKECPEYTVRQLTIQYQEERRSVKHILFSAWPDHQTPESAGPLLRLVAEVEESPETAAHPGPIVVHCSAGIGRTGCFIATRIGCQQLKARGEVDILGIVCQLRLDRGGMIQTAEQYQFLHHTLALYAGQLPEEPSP

HeLa [5] = assay: Antiproliferative activity against human HeLa cells at 20 uM after 24 hrs by Trypan blue assay; type: functional
How it was run: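 10^5 cells (HeLa in DMEM/10% FCS; primary normal keratinocytes from hysterectomy tissue, trypsin-EDTA dispersed, in K-SFM with EGF, pituitary hormone) treated 24 h with 20 μM inhibitor or DMSO; trypsinized and counted with trypan blue in a counting chamber; cell numbers as percentage of DMSO control; mean ± SD, three independent experiments.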

[6] = target: T4, Tyrosine-protein phosphatase non-receptor type 1 (Homo sapiens, UniProt P18031); assay: Inhibition of recombinant PTP1B
T4 sequence (P18031 whole entry): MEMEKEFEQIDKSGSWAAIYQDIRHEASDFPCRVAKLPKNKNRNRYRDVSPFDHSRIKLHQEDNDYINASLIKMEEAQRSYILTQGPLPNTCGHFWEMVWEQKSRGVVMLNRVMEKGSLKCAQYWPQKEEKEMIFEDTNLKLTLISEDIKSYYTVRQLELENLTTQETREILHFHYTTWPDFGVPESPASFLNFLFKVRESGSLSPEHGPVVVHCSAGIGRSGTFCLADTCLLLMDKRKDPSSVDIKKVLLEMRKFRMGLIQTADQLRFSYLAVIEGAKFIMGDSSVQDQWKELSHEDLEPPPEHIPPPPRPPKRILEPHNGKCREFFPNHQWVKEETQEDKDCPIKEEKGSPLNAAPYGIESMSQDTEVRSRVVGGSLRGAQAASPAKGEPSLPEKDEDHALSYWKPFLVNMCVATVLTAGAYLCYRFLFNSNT

[7] = target: T5, Dual specificity protein phosphatase 1 (Homo sapiens, UniProt P28562); assay: Inhibition of recombinant MKP1
T5 sequence (P28562 whole entry): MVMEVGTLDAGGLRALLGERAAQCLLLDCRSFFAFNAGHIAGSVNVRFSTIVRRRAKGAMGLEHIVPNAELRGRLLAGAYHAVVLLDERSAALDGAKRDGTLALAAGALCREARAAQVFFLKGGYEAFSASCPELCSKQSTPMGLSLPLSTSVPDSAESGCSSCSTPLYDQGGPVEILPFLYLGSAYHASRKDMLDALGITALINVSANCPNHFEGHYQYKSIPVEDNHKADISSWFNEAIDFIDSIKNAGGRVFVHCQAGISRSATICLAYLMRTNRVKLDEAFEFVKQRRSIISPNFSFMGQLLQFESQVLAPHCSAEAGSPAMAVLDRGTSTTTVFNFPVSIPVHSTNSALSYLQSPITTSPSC

HeLa [8] = assay: Antiproliferative activity against human HeLa cells at 20 uM after 24 hrs by [3H]thymidine incorporation assay relative to control; type: functional
How it was run: (§1)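 5×10^4 cells in DMEM complete medium exposed 24 h to 20 μM inhibitor or DMSO vehicle; [3H]thymidine ([…]) added for final 4 h, cells harvested onto glass fiber filters, radioactivity by scintillation counting; expressed relative to DMSO control; mean ± SD of three independent experiments.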

Ca-Ski [9] = assay: Antiproliferative activity against human CaSki cells at 20 uM after 24 hrs by [3H]thymidine incorporation assay relative to control; type: functional; how it was run: as §1
[10] = target: T6, Receptor-type tyrosine-protein phosphatase C (Homo sapiens, UniProt P08575); assay: Inhibition of recombinant CD45
T6 sequence (P08575 whole entry): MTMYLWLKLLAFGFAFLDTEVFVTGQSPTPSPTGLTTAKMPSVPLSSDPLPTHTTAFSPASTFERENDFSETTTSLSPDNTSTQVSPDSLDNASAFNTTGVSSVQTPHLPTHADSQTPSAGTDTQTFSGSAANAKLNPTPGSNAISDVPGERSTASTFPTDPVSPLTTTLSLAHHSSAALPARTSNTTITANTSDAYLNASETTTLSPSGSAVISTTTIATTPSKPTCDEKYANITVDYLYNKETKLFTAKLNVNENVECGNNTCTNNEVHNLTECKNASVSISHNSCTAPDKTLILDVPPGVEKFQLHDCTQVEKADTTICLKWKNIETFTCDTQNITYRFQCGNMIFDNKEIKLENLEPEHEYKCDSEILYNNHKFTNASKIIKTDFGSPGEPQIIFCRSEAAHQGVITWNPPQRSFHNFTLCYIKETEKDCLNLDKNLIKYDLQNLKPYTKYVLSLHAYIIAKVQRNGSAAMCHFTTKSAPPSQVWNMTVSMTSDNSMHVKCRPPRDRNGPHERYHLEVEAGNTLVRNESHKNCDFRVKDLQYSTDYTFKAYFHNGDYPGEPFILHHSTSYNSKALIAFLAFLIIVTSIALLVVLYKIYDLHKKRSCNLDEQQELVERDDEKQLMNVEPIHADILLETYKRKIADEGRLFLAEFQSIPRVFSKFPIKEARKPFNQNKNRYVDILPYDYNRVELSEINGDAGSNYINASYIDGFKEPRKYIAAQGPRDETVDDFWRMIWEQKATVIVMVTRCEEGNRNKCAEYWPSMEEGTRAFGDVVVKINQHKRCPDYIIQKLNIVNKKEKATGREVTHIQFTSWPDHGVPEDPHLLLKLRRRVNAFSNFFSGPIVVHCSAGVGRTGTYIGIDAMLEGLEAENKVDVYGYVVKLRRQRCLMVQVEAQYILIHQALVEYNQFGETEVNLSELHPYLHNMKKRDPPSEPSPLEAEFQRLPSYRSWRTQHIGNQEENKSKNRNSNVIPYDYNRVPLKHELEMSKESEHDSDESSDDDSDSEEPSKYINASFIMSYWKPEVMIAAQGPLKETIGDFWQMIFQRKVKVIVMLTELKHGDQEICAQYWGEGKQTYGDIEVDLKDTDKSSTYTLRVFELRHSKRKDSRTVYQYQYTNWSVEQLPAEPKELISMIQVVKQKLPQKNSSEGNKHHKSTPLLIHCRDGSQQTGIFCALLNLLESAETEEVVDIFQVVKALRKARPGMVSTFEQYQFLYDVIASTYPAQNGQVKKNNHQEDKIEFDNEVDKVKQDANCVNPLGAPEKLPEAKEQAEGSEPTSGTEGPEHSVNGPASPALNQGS

HeLa [11] = assay: Induction of apoptosis in human HeLa cells assessed as apoptotic cells at 20 uM after 24 hrs by annexin V/propidium iodide based flow cytometry; type: functional, cell-based
How it was run: (§2)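 10^5 cells in DMEM/10% FCS incubated 24 h with 20 μM inhibitor or DMSO, trypsinized; half of cells stained with AnnexinV-FITC and propidium iodide, analysed by flow cytometry; live cells taken as AnnexinV- and PI-negative; mean ± SD from three independent experiments.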

Ca-Ski [12] = assay: Induction of apoptosis in human CaSki cells assessed as apoptotic cells at 20 uM after 24 hrs by annexin V/propidium iodide based flow cytometry; type: functional, cell-based; how it was run: as §2

Compound: O=C1/C(=C/c2ccc(-c3cccc(Cl)c3)o2)SC(=S)N1CCS(=O)(=O)O
- Ki [1]: 3.13 µM

Compound: S=C(Nc1ccc2c(c1)oc1ccccc12)Nc1cccc2ccccc12
- Ki [1]: 2.94 µM

Compound: CC1=C(C#N)c2nc(N)c(C#N)c(C)c2/C1=C/c1ccc(-c2ccc(C(=O)O)c(Cl)c2)o1
- Ki [1]: 3.87 µM

Compound: Cc1ccc(C)n1-c1ccc(C(=O)O)c(O)c1
- Ki [1]: 12.8 µM

Compound: O=C1NC(=S)N(c2ccc(F)cc2)C(=O)/C1=C/c1ccc(Br)o1
- Ki [1]: 12.1 µM

Compound: O=C1/C(=C/c2cn(-c3ccccc3)nc2-c2ccc(S(=O)(=O)N3CCOCC3)cc2)SC(=S)N1CCS(=O)(=O)O
- IC50 [2]: 2.4 µM

Compound: O=C(O)c1cccc(-c2ccc(/C=N/Nc3ccc([N+](=O)[O-])cn3)o2)c1
- Ki [1]: 13.8 µM

Compound: O=C1c2cccc3c4ccccc4n(c23)C(=O)C1(O)O
- Ki [1]: 13.8 µM

Compound: COc1ccc(-c2nn(-c3ccccc3)cc2/C=C2\SC(=S)N(CCS(=O)(=O)O)C2=O)cc1
- IC50 [2]: 1.8 µM

Compound: O=C1/C(=C/c2cn(-c3ccccc3)nc2-c2ccc(Cl)cc2)SC(=S)N1CCS(=O)(=O)O
- IC50 [2]: 1.8 µM

Compound: O=C1/C(=C/c2cn(-c3ccccc3)nc2-c2ccc(S(=O)(=O)N3CCCCC3)cc2)SC(=S)N1CCS(=O)(=O)O
- IC50 [3]: > 10 µM
- IC50 [4]: 2.4 µM
- Activity (HeLa [5]): Active
- IC50 [6]: 2.2 µM
- IC50 [7]: 2.8 µM
- Activity (HeLa [8]): <=30%
- Activity (Ca-Ski [9]): >50%
- IC50 [10]: 1.8 µM

Compound: O=C1NC(=O)N(c2cccc(Br)c2)C(=O)/C1=C/c1ccc(-c2ccc(C(=O)O)cc2)o1 (mixture of isomers)
- Ki [1]: 16.2 µM

Compound: O=C(/C=C/c1ccc(-c2ccccc2[N+](=O)[O-])o1)Nc1ccc(-c2nc3ccccc3o2)cc1
- Ki [1]: 1.76 µM

Compound: Cc1ccc(-c2nn(-c3ccccc3)cc2/C=C2\SC(=S)N(CCS(=O)(=O)O)C2=O)cc1
- IC50 [2]: 3.1 µM

Compound: Cc1ccc(C)n1-c1ccc(SCC(=O)O)cc1
- Ki [1]: 2.09 µM

Compound: COc1ccc(N2C(=O)/C(=C/c3ccc(I)o3)C(=O)NC2=S)cc1 (mixture of isomers)
- Ki [1]: 4.44 µM

Compound: O=C1C(Cl)=C/C(=N\S(=O)(=O)c2ccc(Cl)cc2)C(Cl)=C1Cl
- Ki [1]: 13.4 µM

Compound: Cc1cc(Br)c(-c2ccc(/C=C3\NC(=S)NC3=O)o2)cc1C
- Ki [1]: 3.19 µM

Compound: O=C1NC(=S)/C(=C/c2ccc(-c3ccc([N+](=O)[O-])cc3)o2)S1
- Ki [1]: 1.86 µM

Compound: O=C1/C(=C/c2cn(-c3ccccc3)nc2-c2ccc(OCc3ccccc3)cc2)SC(=S)N1CCS(=O)(=O)O
- IC50 [4]: 1.5 µM
- Activity (HeLa [5]): Active
- IC50 [6]: 1.8 µM
- Activity (HeLa [8]): <=30%
- Activity (Ca-Ski [9]): >50%

Compound: C=CCN1C(=O)/C(=C\C=C\c2ccco2)C(=O)NC1=S (mixture of isomers)
- Ki [1]: 15.8 µM

Compound: COc1ccc(OC)c2c1C(=O)c1ccccc1C2=O [1,4-DIMETHOXYANTHRAQUINONE]
- Ki [1]: 3.07 µM

Compound: O=C(O)C(Cc1ccccc1)N1C(=O)/C(=C/C=C/c2ccccc2)SC1=S (stereo not drawn)
- Ki [1]: 2.01 µM

Compound: O=C1NC(=S)N(c2cccc(Cl)c2)C(=O)/C1=C\c1ccc[nH]1 (mixture of isomers)
- Ki [1]: 3.49 µM

Compound: CCOC(=O)c1[nH]nc2c1C(=O)N(c1ccc(Br)cc1)C2=O
- Ki [1]: 2.64 µM

Compound: O=C1/C(=C/c2cn(-c3ccccc3)nc2-c2ccc(OCc3ccccc3F)cc2)SC(=S)N1CCS(=O)(=O)O
- Activity (HeLa [11]): inactive
- IC50 [3]: 2.8 µM
- IC50 [4]: 0.87 µM
- Activity (HeLa [5]): >50%
- IC50 [6]: 0.42 µM
- IC50 [7]: 0.52 µM
- Activity (HeLa [8]): 58%
- Activity (Ca-Ski [12]): inactive
- Activity (Ca-Ski [9]): 74%
- IC50 [10]: 0.5 µM

Compound: O=C1/C(=C/c2cn(-c3ccccc3)nc2-c2ccc(OCc3ccccc3Cl)cc2)SC(=S)N1CCS(=O)(=O)O
- Activity (HeLa [11]): inactive
- IC50 [3]: 3.4 µM
- IC50 [4]: 1.2 µM
- Activity (HeLa [5]): Active
- IC50 [6]: 0.59 µM
- IC50 [7]: 0.47 µM
- Activity (HeLa [8]): <=30%
- IC50 [2]: 0.071 µM
- Activity (Ca-Ski [12]): inactive
- Activity (Ca-Ski [9]): >50%
- IC50 [10]: 0.3 µM

Compound: O=C(/C=C/c1ccco1)/C=C/c1ccc(-c2ccc(Cl)c(Cl)c2)o1
- Ki [1]: 15.9 µM
